The results in this text go back to ChEMBL document CHEMBL2177094, “Structure dependence of long-chain [18F]fluorothia fatty acids as myocardial fatty acid oxidation probes” (J Med Chem, 2012).

Data set [1] concerns Heart. The data set is described as follows: Ratio of drug uptake in overnight fasted Sprague-Dawley rat heart at 0.7 to 1.4 MBq, iv at 30 mins to drug uptake in overnight fasted Sprague-Dawley rat heart at 0.7 to 1.4 MBq, iv preincubated with POCA for 2 hrs before compound administration measured at 30 mins post treatment. It counts as ADME, organism-based. To be noted: in vivo, 0.5 h. The procedure, abridged: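 Ratio of heart uptake (% dose kg/g) 30 min after tail-vein tracer in fasted control rats to that in rats given POCA 30 mg/kg i.p. 2 h before tracer. Tissue radioactivity was decay-corrected and weight-normalized.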

Data set [2] has as its system Muscle tissue. Description: Biodistribution in overnight fasted Sprague-Dawley rat muscle aqueous fraction at 0.7 to 1.4 MBq, iv preincubated with POCA for 2 hrs before compound administration measured at 120 mins post treatment by Folch-type extraction method. It counts as ADME, organism-based. Conditions: in vivo. A digest of the protocol: (§1)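 Female Sprague-Dawley rats, fasted overnight, under isoflurane (3.5% induction, 1.5% maintenance). [18F] tracer in 0.5–1.0% BSA/saline was given by tail vein. POCA group: 30 mg/kg i.p. 120 min before tracer. About 0.5 g tissue was homogenized and sonicated in chloroform/methanol (2:1) at 0 °C, then 40% urea and 5% H2SO4 were added and spun 10 min at 1,800 g. Aqueous, organic and pellet fractions were counted as % of total.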

Data set [3] concerns Liver. Description: Biodistribution in overnight fasted Sprague-Dawley rat liver pellet fraction at 0.7 to 1.4 MBq, iv preincubated with POCA for 2 hrs before compound administration measured at 120 mins post treatment by Folch-type extraction method. It counts as ADME, organism-based. Conditions: in vivo. A digest of the protocol: as §1
For data set [4], the system named is Muscle tissue. The data set is described as follows: Biodistribution in overnight fasted Sprague-Dawley rat muscle organic fraction at 0.7 to 1.4 MBq, iv at 120 mins by Folch-type extraction method. It counts as ADME, organism-based. Conditions: in vivo, 2 h. The procedure, abridged: as §1
For data set [5], the system named is Liver. The data set is described as follows: Biodistribution in overnight fasted Sprague-Dawley rat liver aqueous fraction at 0.7 to 1.4 MBq, iv at 120 mins by Folch-type extraction method. It counts as ADME, organism-based. To be noted: in vivo, 2 h. A digest of the protocol:
as §1

For data set [6], the system named is Heart. Description: Biodistribution in overnight fasted Sprague-Dawley rat heart pellet fraction at 0.7 to 1.4 MBq, iv at 120 mins by Folch-type extraction method. Format: ADME, organism-based. To be noted: in vivo, 2 h. The procedure, abridged:
as §1

In data set [7] the test system is Heart. The data set is described as follows: Biodistribution in overnight fasted Sprague-Dawley rat heart aqueous fraction at 0.7 to 1.4 MBq, iv at 120 mins by Folch-type extraction method. It counts as ADME, organism-based. Conditions: in vivo, 2 h. The procedure, abridged: as §1
For data set [8], the system named is Liver. The data set is described as follows: Biodistribution in overnight fasted Sprague-Dawley rat liver organic fraction at 0.7 to 1.4 MBq, iv preincubated with POCA for 2 hrs before compound administration measured at 30 mins post treatment by Folch-type extraction method. Format: ADME, organism-based. To be noted: in vivo, 0.5 h. A digest of the protocol:
as §1

Data set [9] concerns Muscle tissue. Description: Drug uptake in overnight fasted Sprague-Dawley rat muscle at 0.7 to 1.4 MBq, iv preincubated with POCA for 2 hrs before compound administration measured at 120 mins post treatment. It counts as ADME, organism-based. To be noted: in vivo. A digest of the protocol:
(§2)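 Female rats fasted overnight, under isoflurane (3.5% induction, 1.5% maintenance). 18F-labelled tracer formulated in 0.5–1.0% BSA/saline, injected via tail vein. Tissues harvested at 30 or 120 min, weighed, gamma-counted, decay-corrected. Uptake expressed as % dose kg/g, i.e. tissue CPM × body wt (kg) × 100 / (tissue wt (g) × dose CPM). POCA groups received 30 mg/kg i.p. 2 h before tracer. n = 5–6.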

The test system of data set [10] is Bone. The data set is described as follows: Drug uptake in overnight fasted Sprague-Dawley rat bone at 0.7 to 1.4 MBq, iv preincubated with POCA for 2 hrs before compound administration measured at 120 mins post treatment. To be noted: in vivo. Format: ADME, organism-based, Bone element. A digest of the protocol: (§3)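 Overnight-fasted female Sprague-Dawley rats under isoflurane received the [18F] tracer in 0.5–1.0% BSA/saline by tail vein. POCA group: 30 mg/kg i.p. 2 h before tracer. Tissues were excised at 30 or 120 min, weighed and gamma-counted with decay correction. Uptake = % dose kg/g, i.e. CPM tissue × body wt (kg) × 100 / (tissue wt (g) × CPM dose). n = 5–6.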

In the next data set the test system is Brain. The data set is described as follows: Drug uptake in overnight fasted Sprague-Dawley rat brain at 0.7 to 1.4 MBq, iv preincubated with POCA for 2 hrs before compound administration measured at 120 mins post treatment. It counts as ADME, organism-based. Conditions: in vivo. The procedure, abridged: as §3
For another data set, the system named is Kidney. Description: Drug uptake in overnight fasted Sprague-Dawley rat kidney at 0.7 to 1.4 MBq, iv preincubated with POCA for 2 hrs before compound administration measured at 120 mins post treatment. Format: ADME, organism-based. To be noted: in vivo. A digest of the protocol:
as §2

In data set [11] the test system is Bone. Description: Drug uptake in overnight fasted Sprague-Dawley rat bone at 0.7 to 1.4 MBq, iv preincubated with POCA for 2 hrs before compound administration measured at 30 mins post treatment. Format: ADME, organism-based, Bone element. Conditions: in vivo, 0.5 h. A digest of the protocol:
as §3

For data set [12], the system named is Muscle tissue. Description: Ratio of drug uptake in overnight fasted Sprague-Dawley rat muscle at 0.7 to 1.4 MBq, iv preincubated with POCA for 2 hrs before compound administration measured at 120 mins post treatment to drug uptake in overnight fasted Sprague-Dawley rat muscle at 0.7 to 1.4 MBq, iv at 120 mins. It counts as ADME, organism-based. To be noted: in vivo. The procedure, abridged: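 Ratio of skeletal muscle uptake (% dose kg/g) 120 min after tail-vein tracer in rats given POCA 30 mg/kg i.p. 2 h beforehand to that in fasted control rats. Radioactivity was decay-corrected and normalized to tissue and body weight.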

Data set [13] concerns Heart. The data set is described as follows: Metabolic stability in overnight fasted Sprague-Dawley rat heart at 9 to 11 MBq, iv measured at 55 to 115 mins by microPET analysis. Format: ADME, organism-based. To be noted: in vivo.

Consider `O=C(O)CCSCCCCCCCCCCCCCC[18F]`, for which, in the data set on Heart [1], the Ratio is 1.7. Moreover, the Drug uptake with Muscle tissue [2] was determined as 9.12%; in the data set with Liver [3] it was 22.07%; with Muscle tissue [4], 48.9%; in the data set with Liver [5] it was 8.18%; in the data set on Heart [6], 71.45%; in the data set on Heart [7], 2.39%. Also, the Drug uptake in the data set with Liver [8] is on record as 51.76%; in the data set on Muscle tissue [9], 0.0197 %IDKg/g; in the data set with Bone [10], 0.4042 %IDKg/g; in the data set on Brain it was 0.031 %IDKg/g; with Kidney it was 0.0947 %IDKg/g; with Bone [11], 0.2289 %IDKg/g.

For `O=C(O)CCSCCCCCCCCCCCC[18F]`, the Ratio in the data set with Muscle tissue [12] was 2.7. Further, the Drug uptake is 19.16% in the data set with Muscle tissue [2]; 38.47% in the data set on Liver [3]; 34% in the data set with Muscle tissue [4]; 5.32% with Liver [5]; 76.93% in the data set on Heart [6]; 4.17% in the data set on Heart [7]. The Drug uptake in the data set with Liver [8] is on record as 41.68%; in the data set on Muscle tissue [9] it was 0.0298 %IDKg/g; with Bone [10], 0.6549 %IDKg/g; in the data set with Brain, 0.0578 %IDKg/g; with Kidney it was 0.1637 %IDKg/g; in the data set with Bone [11] it was 0.179 %IDKg/g.

Take `O=C(O)CCSCCCC/C=C\CCCCCCCC[18F]`: the Stability result with Heart [13] is reported as “Stable”. The Drug uptake in the data set with Muscle tissue [2] is listed as 11.37%; with Liver [3], 23.82%; with Muscle tissue [4], 21.98%; in the data set on Liver [5], 5.68%; in the data set with Heart [6], 88.78%; in the data set with Heart [7], 1.86%. Further, the Drug uptake in the data set with Liver [8] is recorded as 58.8%; in the data set on Muscle tissue [9], 0.0216 %IDKg/g; in the data set on Bone [10], 0.299 %IDKg/g; in the data set with Brain it was 0.0206 %IDKg/g; in the data set on Kidney, 0.0611 %IDKg/g; in the data set on Bone [11] it was 0.1475 %IDKg/g.

For the compound `O=C(O)CCCCSCCCCCCCCCCCC[18F]`, in the data set on Muscle tissue [12], the Ratio is 2.2. Further, the Drug uptake in the data set on Muscle tissue [2] was determined as 9.3%; in the data set with Liver [3], 27.76%; in the data set on Muscle tissue [4] it was 39.74%; with Liver [5], 10.15%; in the data set with Heart [6], 67.39%; in the data set with Heart [7] it was 4.03%. The Drug uptake came to 54.88% in the data set on Liver [8]; 0.0599 %IDKg/g in the data set on Muscle tissue [9]; 0.2104 %IDKg/g in the data set with Bone [10]; 0.0519 %IDKg/g with Brain; 0.1554 %IDKg/g in the data set on Kidney; 0.1037 %IDKg/g with Bone [11].
